S100A4 inh HTS: inhibitors of human S100A4 binding to myosin IIA peptide | S100A4/TAMRA-MyoIIA peptide fluorescence polarization | P26447 | inhibition, % at 10.7 µM | AID 652163 | 0.14% of 360,000 active;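 active means mean inhibition of at least 70% across replicates, with every replicate also reaching that level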
Target sequence (P26447 whole entry, looked up): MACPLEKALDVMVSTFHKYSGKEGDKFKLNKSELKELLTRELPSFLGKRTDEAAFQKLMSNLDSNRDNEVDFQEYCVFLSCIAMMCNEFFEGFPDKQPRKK
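Test system: S100A4 monomer protein; Medium: HEPES pH 7.2 with CaCl2, KCl, NaCl, DTT, Triton; Probe or stimulus: TAMRA-labelled myosin IIA heavy-chain peptide probe, 5 nM; Doses: one dose per compound; Times: polarization read 5 min after assay mix addition, stable 5–60 min; Benchmarks: neutral control DMSO, positive control TFP.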
ERAP1 inh: blocks human ERAP1 aminopeptidase activity; 0.15% of 340,000 active; AID 652197; inhibition, % at 10.7 µM; recombinant ERAP1, Leu-AMC fluorescence, 60 min;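 active means mean replicate inhibition of at least 30%, or all replicates individually reaching that 30% level; inactive means mean below 30% and not every replicate reaching it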;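 further: 0% = neutral control wells and 100% = L-leucinethiol positive control wells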
PDI inh: blocks human protein disulfide isomerase activity. P07237. PDI insulin aggregation turbidity, A650, 90 min. inhibition, % at 10 µM. 0.052% of 350,000 active;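 active means mean inhibition across replicates of 30% or more, whatever share of single replicates reach that level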
ERp5 inh: ERp5 (human) disulfide isomerase inhibition | ERp5 insulin aggregation, absorbance 650 nm, 90 min | 0.05% of 350,000 active | Q15084 | inhibition, % at 9.99 µM;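 active means mean replicate inhibition above about 25%, with every replicate also reaching it, limit read from the data, passing the limit was not always enough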
Target sequence (Q15084 whole entry, looked up): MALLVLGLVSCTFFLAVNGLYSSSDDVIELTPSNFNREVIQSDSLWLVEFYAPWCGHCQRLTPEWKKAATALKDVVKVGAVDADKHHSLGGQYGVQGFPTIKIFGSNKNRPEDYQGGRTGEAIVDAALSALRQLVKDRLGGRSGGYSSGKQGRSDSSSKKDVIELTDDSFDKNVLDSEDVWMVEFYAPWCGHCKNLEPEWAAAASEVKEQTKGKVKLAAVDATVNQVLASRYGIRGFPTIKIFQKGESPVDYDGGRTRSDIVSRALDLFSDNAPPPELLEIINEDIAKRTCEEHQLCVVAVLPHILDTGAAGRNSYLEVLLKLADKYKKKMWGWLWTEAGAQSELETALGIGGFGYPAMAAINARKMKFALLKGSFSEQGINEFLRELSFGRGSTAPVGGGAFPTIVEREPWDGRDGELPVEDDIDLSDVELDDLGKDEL
FGF22 binding: FGF22 (human) thermal shift binding | Q9HCT0 | recombinant FGF22 thermal shift, SYPRO orange fluorescence; percent of sucrose octasulfate shift, DMSO zero | activity (Tm shift, normalised), % at 9.99 µM | 1.5% of 340,000 active | AID 651658;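 active means mean Tm shift, scaled 0 neutral to 100 positive control, at about 1.3% or above, every replicate too, limit read from the data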
An asterisk follows results filed as active; / = not tested or not shown. The sample as a whole holds a higher share of hits than the screen did.

SMILES	S100A4 inh HTS	ERAP1 inh	PDI inh	ERp5 inh	FGF22 binding
O=c1oc2c(CN3CCN(CCO)CC3)c(O)ccc2cc1-c1ccccn1	-5.0	98.5*	-1.0	-0.5	0.0
CC1(C)Cc2ccccc2C(C(=O)c2ccccc2)=N1	-19.1	-2.2	2.9	1.8	-0.3
CNS(=O)(=O)c1cccc(C(=O)NCC(c2cccs2)N(C)C)c1 (configuration not stated)	/	/	16.8	/	/
CC1CC(C)CN(CCCNC(=O)c2ccc3c(SCC(=O)O)c4c(nc3c2)CCC4)C1 (configuration not stated)	-0.2	2.1	-1.7	5.3	0.6
Cc1ccc(S(=O)(=O)NCC[C@@H]2CC[C@@H](NC(=O)C3CCOCC3)[C@H](CO)O2)cc1	98.6*	-0.1	/	0.5	-0.4
COc1ccc(S(=O)(=O)Nc2ccc3c(c2)C(=O)N([C@@H](C)CO)C[C@@H](C)[C@H](CN(C)C(=O)c2ccncc2)OCCCC[C@H](C)O3)cc1	-3.7	0.0	/	-0.4	0.1
COc1cccc(S(=O)(=O)N2CC3(CN(C(=O)Nc4cccc(F)c4)[C@H](CO)c4[nH]c5cc(OC)ccc5c43)C2)c1	8.6	3.8	/	68.9*	0.0
N#Cc1cccc(NS(=O)(=O)c2ccc(S(=O)(=O)N3CCOCC3)cc2)c1	-1.8	3.3	1.6	6.0	0.4
CCC(C)NC(=S)N1CCN(Cc2ccc3c(c2)OCO3)CC1 (configuration not stated)	-11.1	2.6	-0.8	1.6	43.0*
O=[N+]([O-])c1cc(C(F)(F)F)ccc1N1CCCC(O)C1 (configuration not stated)	3.7	-8.3	-11.2	2.4	42.9*
COc1ccc(CCNC(=O)COc2ccc(S(=O)(=O)NC(C)C)cc2)cc1OC	2.6	-7.9	1.3	3.9	0.2
CC(C)(C)c1ccc(NC(=O)c2ccccc2)c([N+](=O)[O-])c1	-3.3	3.9	16.2	-0.8	44.2*
Cc1cc(=O)oc2c(CN3CCN(CCO)CC3)c(O)ccc12	0.8	40.2*	-0.1	0.8	-0.1
Cc1ccc(CNC(=O)C2CCCN(c3nc(C)cc(C)n3)C2)cc1 (configuration not stated)	-1.9	2.5	3.4	-1.6	43.4*
O=C(CSc1ccc2ccccc2n1)NCc1ccc2c(c1)OCO2	-0.1	1.2	-1.3	-10.9	43.0*
COc1ccc(/C=N/NC(=O)c2ccc(COc3cccc4cccnc34)cc2)cc1OC	5.7	3.5	-8.8	-1.5	43.3*
O=C(CN1C(=O)C(=O)c2ccccc21)OCN1C(=O)c2ccccc2C1=O	0.6	-1.2	-1.1	16.9	43.1*
CCNc1nc(C(=O)O)nc(N2CCOCC2)n1	0.1	-2.5	2.6	-2.5	43.1*
O=C(NCc1nnc(SCc2ccccc2)n1-c1ccc(F)cc1)C12CC3CC(CC(C3)C1)C2	-1.1	0.0	-18.0	3.9	-0.1
CCN(CC)C(=O)c1ccc(CS(=O)(=O)c2ccc(Br)cc2)cc1	-4.8	13.1	0.3	2.2	-0.1
O=C(Oc1ccc(F)cc1)c1ccc2c(=O)n3c(nc2c1)CCC3	-1.1	32.5*	5.7	4.8	0.0
CCCCNc1nc2c(c(=O)[nH]c(=O)n2C)n1CCCc1ccccc1	-0.9	2.6	-0.2	0.1	43.3*
O=[N+]([O-])c1cc(C(F)(F)F)ccc1N1CCN(CCO)CC1	-2.5	2.3	0.5	1.5	43.1*
c1ccc2c3c(cc(N4CCOCC4)c2c1)OC1(N2CCOCC2)CCCCC1O3 (configuration not stated)	0.0	1.5	2.7	2.2	-0.4
COc1cc(/C=C2\C(=N)N3N=C(S(C)(=O)=O)SC3=NC2=O)ccc1OCCOc1ccc(C)cc1	8.3	-0.2	-0.4	-1.5	0.6
SMILES	S100A4 inh HTS	ERAP1 inh	PDI inh	ERp5 inh	FGF22 binding
O=C(O)c1ccc(NS(=O)(=O)c2ccc(C(=O)Nc3ccccc3)cc2)cc1	1.5	-1.2	8.9	-1.5	-0.1
CCOC(=O)C1(CC2CC2)CCN(Cc2cn(C)c3ccccc23)CC1	5.7	-5.0	-16.3	-0.1	44.0*
CN(Cc1ccccc1)c1ccc(S(=O)(=O)N2CCOCC2)cn1	/	/	-1.6	/	/
COc1cc(C(=O)NCCc2ccc3c(c2)OCO3)cc(OC)c1OC	-1.7	-0.9	15.7	-0.8	43.9*
CCn1c(N)c(C(=O)N2CCOCC2)sc1=S	/	/	-3.9	/	/
O=C(Nc1ccc(Cl)cc1)N[C@H]1CC[C@@H](CCNC(=O)c2cc(Cl)cc(Cl)c2)O[C@H]1CO	12.7	-5.3	/	1.0	/
CNC[C@@H]1OCCCC[C@H](C)Oc2ccc(NC(=O)c3ccncc3)cc2C(=O)N([C@@H](C)CO)C[C@@H]1C	7.3	1.7	/	0.5	-0.1
CCC1CC(C(=O)O)CC(=O)N1 (configuration not stated)	5.7	1.0	/	1.8	-0.3
O=C(NNC(=S)Nc1ccc(F)c(Cl)c1)c1ccccc1Br	-12.7	-1.2	5.8	-4.4	2.1*
CN(C)CCC(O)c1ccccc1 (configuration not stated)	1.1	3.5	-10.0	0.9	0.1
C[C@H]1CN([C@@H](C)CO)C(=O)c2cc(NC(=O)CCC(F)(F)F)ccc2O[C@H]1CN(C)C(=O)Nc1ccc(F)cc1	-1.1	-1.6	/	1.3	-0.2
Cc1cc(C)nc(/N=C(\N)Nc2ccc(S(=O)(=O)Nc3nccc(C)n3)cc2)n1	0.2	-5.5	4.6	1.2	43.1*
COc1ccc(C=C2CS(=O)(=O)CC(=Cc3ccc(OC)cc3)C2=O)cc1	3.9	-4.0	-0.4	5.2	44.4*
CCCCn1c(N)c(N(CCC(C)C)C(=O)c2ccc3c(c2)OCO3)c(=O)[nH]c1=O	1.5	-1.3	10.4	3.9	0.2
COc1ccccc1C(O)(C(=O)NNc1ccccc1C)c1ccccc1OC	8.6	-0.4	-6.2	0.6	43.1*
c1ccc(COc2ncnc3c2ncn3CCCNCc2cccs2)cc1	-5.4	0.0	0.7	-2.1	42.9*
CNC[C@@H]1OCCCC[C@H](C)Oc2ccc(NS(=O)(=O)c3cccs3)cc2C(=O)N([C@@H](C)CO)C[C@@H]1C	-1.8	0.8	/	-1.3	-0.2
Cc1cccc(OCC(=O)NCC(=O)N/N=C/c2ccc(O)cc2O)c1	-2.4	-0.5	-1.7	-2.2	0.1
CNC[C@@H]1OCCCC[C@@H](C)Oc2ccc(NS(=O)(=O)c3cccs3)cc2C(=O)N([C@H](C)CO)C[C@H]1C	101.4*	3.1	/	3.3	-0.5

Compound activity as filed in PubChem BioAssay.
